Shown are actives, neighbours in structure and some others; about 6.8% of the full set was active somewhere.
Cdc25B inh: inhibitors of human Cdc25B phosphatase | inhibition, %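 (compounds tested at 10 µM final in the well)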 | actives 0.1% (n = 65,000) | recombinant Cdc25B, OMFP fluorescence Ex485/Em525; in the data active = inhibition above about 50%
Target sequence (P30305 whole entry, looked up): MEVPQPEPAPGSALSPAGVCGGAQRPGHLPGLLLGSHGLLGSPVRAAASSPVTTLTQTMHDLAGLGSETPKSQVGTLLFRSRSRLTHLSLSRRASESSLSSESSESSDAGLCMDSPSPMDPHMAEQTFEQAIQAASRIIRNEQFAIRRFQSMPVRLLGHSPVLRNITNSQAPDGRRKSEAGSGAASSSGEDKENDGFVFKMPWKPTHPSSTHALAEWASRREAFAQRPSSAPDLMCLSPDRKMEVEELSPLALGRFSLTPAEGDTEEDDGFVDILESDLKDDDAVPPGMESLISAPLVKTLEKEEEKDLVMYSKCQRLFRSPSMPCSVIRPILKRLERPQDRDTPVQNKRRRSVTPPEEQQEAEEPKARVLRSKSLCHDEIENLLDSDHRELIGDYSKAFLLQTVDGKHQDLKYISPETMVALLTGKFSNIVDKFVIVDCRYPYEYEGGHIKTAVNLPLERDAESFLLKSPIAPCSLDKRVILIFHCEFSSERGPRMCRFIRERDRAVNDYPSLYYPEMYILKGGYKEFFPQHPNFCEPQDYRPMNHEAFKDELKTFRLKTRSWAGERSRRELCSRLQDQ
DUSP1 inh: inhibitors of human MKP-1 phosphatase; P28562; recombinant MKP-1, OMFP hydrolysis fluorescence; inhibition, %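 (compounds tested at a single concentration somewhere between 10 and 100 µM)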; actives 0.15% (n = 65,000); AID 374;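 active = inhibition above about 50%, limit read from the data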;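 note: 0% = DMSO max control wells and 100% = wells with enzyme stopped by NaOH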
HEK293 NFkB inh: lowers PMA/ionomycin-induced NF-kB signal in HEK293 cells. inhibition, % at 3 µM. HEK-293 NF-kB luciferase reporter, luminescence. actives 0.21% (n = 62,000);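 active = inhibition above the mean of all tested compounds plus 3 SD, cut at about 40% in these data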;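 note: 0% = stimulated DMSO wells and 100% = 10 µM reference inhibitor 5653914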
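Material: HEK-293 cells with stable firefly luciferase reporter driven by four HIV NF-kB elements / Also added: PMA plus ionomycin mix as NF-kB-activating stimulus / Compound dosing: 3 µM once, 0.30% DMSO / Times: 1 h pretreatment, 16 h stimulation, 37 °C / Signal: luminescence / Evaluation: per-plate % inhibition versus controls / Benchmarks: DMSO and 10 µM reference inhibitor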
M1 antag: blocks the rat M1 muscarinic receptor response to acetylcholine. B-score at 10 µM. P08482. CHO-M1 cells, Fluo-4 calcium, ACh EC80 antagonist mode; hits give low values. AID 628. actives 3.4% (n = 64,000);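 active = calcium fluorescence response, raw or row-and-column corrected B-score, differing from the plate sample mean either way at a set confidence level, mostly lower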
Her2 expr inh: Her2 kinase expression inhibition. P04626. SKBR-3 HER2 protein level, AlphaScreen, 18-24 h; hits give low values. HER2 level % of control, % at 10 µM. actives 0.69% (n = 65,000). AID 645;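 active = HER2 level under 5% of the carrier-only control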;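 note: 100% = DMSO carrier and 0% = 500 nM PU-H71 HSP90 inhibitor; lower value means stronger loss of Her2 protein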
M1 agonist: agonists of M1 muscarinic receptor. CHO-M1 cells, Fluo-4 calcium fluorescence, agonist mode; hits give high values. B-score at 10 µM. actives 3% (n = 64,000). AID 626;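 active = fluorescence rise, raw or as B-score row- and column-corrected plate score, outside the 99.7% band of its plate's samples, either direction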
M1 antag confirm: M1 muscarinic receptor (rat) antagonism, confirmed; actives 43% (n = 1,700); AID 677; shares compounds with M1 antag; calcium response (max-min fluorescence) at 10 µM; CHO-M1 cells, Fluo-4 calcium, ACh EC80 antagonism; hits give low values;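 active = calcium response below the same-plate mean of wells given acetylcholine alone at its 80%-effect dose, minus 3 SD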;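 note: raw fluorescence intensity difference in arbitrary instrument units and not normalized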
mGluR4 antag: mGluR4 (human) activity, M1 antagonist secondary assay; fluorescence response (max-min) at 10 µM; shares compounds with M1 antag; actives 0.9% (n = 1,700); AID 678; CHO-mGluR4 calcium flux, Fluo-4 fluorescence, glutamate EC80; hits give low values;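 active = fluorescence response below the plate's average for near-maximal glutamate wells, less 3 SD of those wells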;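 note: raw unnormalized fluorescence span taken in the window right after glutamate addition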
* hit, by the source's call.

Screening Cc1c(C(=O)OCC(C)(C)CN(C)C)oc2ccccc12 returned Cdc25B inh 2, DUSP1 inh -21, HEK293 NFkB inh 19, M1 antag -5*, Her2 expr inh 88, M1 agonist -0.25, M1 antag confirm 182* and mGluR4 antag 233.
Screening CCN(CC)c1ccc(-c2nc3cnccc3n2C)cc1 returned Cdc25B inh 4, DUSP1 inh 18, HEK293 NFkB inh -16, M1 antag -14*, Her2 expr inh 98, M1 agonist 0.14, M1 antag confirm 64* and mGluR4 antag 253.
Cc1cc(-c2ccccc2)c2nncn2n1 was read as Cdc25B inh -1, DUSP1 inh -3, HEK293 NFkB inh 18, M1 antag -14*, Her2 expr inh 91, M1 agonist 0.35, M1 antag confirm 635 and mGluR4 antag 206.
For Cc1c(C(=O)NCCCN2CCCC2=O)oc2ccc(S(=O)(=O)N3CCOCC3)cc12 the results were Cdc25B inh -20, DUSP1 inh 14, HEK293 NFkB inh 21, M1 antag -0.19, Her2 expr inh 197 and M1 agonist 0.03.
Screening Cc1ccc(C(=O)CSc2ncn[nH]2)cc1 returned Cdc25B inh -4, DUSP1 inh 0, HEK293 NFkB inh -5, M1 antag 1.1, Her2 expr inh 97 and M1 agonist 0.24.
Screening O=C(CN1C(=O)C2C3C=CC(C3)C2C1=O)N1CCc2ccccc2C1 (configuration not stated) returned Cdc25B inh -1, DUSP1 inh 4, HEK293 NFkB inh 1, M1 antag -1.3, Her2 expr inh 98 and M1 agonist -0.23.
`COC(=O)CSc1nnc(-c2ccc(NS(=O)(=O)c3ccccc3)cc2)o1` gave Cdc25B inh -4, DUSP1 inh -13, HEK293 NFkB inh 13, M1 antag -0.38, Her2 expr inh 81 and M1 agonist -0.53.
For Cc1ccc(Nc2nc(CSc3nnnn3C)cs2)cc1 the results were Cdc25B inh -17, DUSP1 inh 4, HEK293 NFkB inh -21, M1 antag -4.8*, Her2 expr inh 99, M1 agonist -0.32, M1 antag confirm 464 and mGluR4 antag 229.
COc1cc(OC)cc(C(C)=O)c1 was read as Cdc25B inh -4, DUSP1 inh 4, HEK293 NFkB inh 22, M1 antag -0.055, Her2 expr inh 138 and M1 agonist 0.63.
Screening CC(=O)Nc1ccc(S(=O)(=O)NCc2cn3c(C)csc3n2)cc1 returned Cdc25B inh -8, DUSP1 inh -2, HEK293 NFkB inh 14, M1 antag 0.2, Her2 expr inh 107 and M1 agonist 0.37.
For O=C(c1cccs1)N1CCC(c2ccccc2)C1 (configuration not stated) the results were Cdc25B inh -3, DUSP1 inh -5, HEK293 NFkB inh -17, M1 antag 0.29, Her2 expr inh 89 and M1 agonist -0.52.
For COC(=O)c1sc(S(=O)(=O)N2CCCCC2)c(C(=O)OC)c1C the results were Cdc25B inh 12, DUSP1 inh -5, HEK293 NFkB inh 4, M1 antag -4.5*, Her2 expr inh 81, M1 agonist -0.044, M1 antag confirm 248* and mGluR4 antag 200.
For CCc1ccc(-c2nc(CN3CCC(C(=O)N4CCN(c5ccccc5)CC4)CC3)c(C)o2)cc1 the results were Cdc25B inh -33, DUSP1 inh 37, HEK293 NFkB inh 0, M1 antag -2.9*, Her2 expr inh -15*, M1 agonist 0.72, M1 antag confirm 486* and mGluR4 antag 255.
`CCCOC1(NC(=O)c2ccccc2)C(C)=CC(=O)C=C1C` gave Cdc25B inh -12, DUSP1 inh 0, HEK293 NFkB inh 15, M1 antag 0.63, Her2 expr inh 85 and M1 agonist 0.087.
For CC1=C2C(CCS2(=O)=O)CC2(C1)C(=O)OC(C)(C)OC2=O (configuration not stated) the results were Cdc25B inh -7, DUSP1 inh -14, HEK293 NFkB inh 9, M1 antag 0.51, Her2 expr inh 112 and M1 agonist 0.17.
`Cc1nc(NC2=NCN(CCCN3CCOCC3)CN2)nc2c(C)cccc12` gave Cdc25B inh 2, DUSP1 inh -9, HEK293 NFkB inh 5, M1 antag -7.4*, Her2 expr inh 43, M1 agonist -1.6, M1 antag confirm 48* and mGluR4 antag 198.
Cn1c(=O)cc(SCC(=O)N2CCN(C3CCCCC3)CC2)c2ccccc21 was read as Cdc25B inh -7, DUSP1 inh 9, HEK293 NFkB inh 13, M1 antag -2.8*, Her2 expr inh 113, M1 agonist 1.2, M1 antag confirm 249* and mGluR4 antag 222.
Screening CC(C)Oc1ccc(C(=O)Nc2ccc(N3CCCC3)cc2)cc1 returned Cdc25B inh -11, DUSP1 inh 2, HEK293 NFkB inh 6, M1 antag -2.1*, Her2 expr inh 75, M1 agonist -0.018, M1 antag confirm 405* and mGluR4 antag 249.
Screening O=C(NC(=O)c1ccccc1)NC1(C(F)(F)F)OCCO1 returned Cdc25B inh -9, DUSP1 inh -1, HEK293 NFkB inh -30, M1 antag -19*, M1 agonist 0.22, M1 antag confirm 695 and mGluR4 antag 181.
For CCCCc1ccc(NC(=O)C2CCCO2)cc1 (configuration not stated) the results were Cdc25B inh -7, DUSP1 inh -7, HEK293 NFkB inh -69, M1 antag -0.41, Her2 expr inh 99 and M1 agonist -0.25.
`CCc1ccc(NC(=O)C2CC=CCC2C(=O)O)cc1` (configuration not stated) gave Cdc25B inh -7, DUSP1 inh 10, HEK293 NFkB inh 18, M1 antag -0.23, Her2 expr inh 109 and M1 agonist 0.27.
Screening CCc1cccc(C)c1NC(=O)C1=C(C(=O)O)CCCC1 returned Cdc25B inh -8, DUSP1 inh -2, HEK293 NFkB inh 18, M1 antag 0.023, Her2 expr inh 117 and M1 agonist -0.87.
Screening Cc1ccccc1OCC(=O)OC(C)CN1CCN(C)CC1 (configuration not stated) returned Cdc25B inh 0, DUSP1 inh -8, HEK293 NFkB inh 18, M1 antag -5.5*, Her2 expr inh 114, M1 agonist 0.32, M1 antag confirm 641 and mGluR4 antag 246.
